Assay outcomes as filed in PubChem BioAssay.
HIF activator: HIF pathway transcriptional activation. U2OS HRE-luciferase reporter, luminescence; normalized: DMSO 0%, desferrioxamine 100%. actives 0.32% (n = 300,000). AID 1910. activation, % at 7.5 µM (by protocol);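 active = mean activation of at least 10% of the iron chelator positive control signal, with at least half of replicates also reaching 10%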
Yeast superoxide: caloric restriction mimetics inhibiting age-related superoxide in yeast; S. cerevisiae aged cells, superoxide DHE fluorescence; hits give low values; superoxide response (% of plate mean), % at 10 µM; actives 0.18% (n = 330,000); AID 2690;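 active = superoxide response under a set limit, about three screen SD below normal, cut at about 65% in these data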;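 note: yeast aged for seven days with compound at 30 °C before DHE staining; 100% = average MFI of all compound-treated wells on the plate with controls excluded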
T cruzi repl: T. cruzi replication inhibition; T. cruzi beta-gal in NIH3T3, luminescence, 90 h; AID 1885; actives 1.4% (n = 300,000); inhibition, % (no concentration beside the values);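 active = mean inhibition across valid replicates above about 55%, limit read from the data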;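 note: signal also drops with host cell toxicity which is not excluded here; 0% = plate median of DMSO wells and 100% = zero luminescence signal; higher percent means less beta-gal luminescence so fewer parasites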
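Read-out: Parasite load inhibition, % | Test system: Mouse NIH/3T3 fibroblasts infected with β-gal-expressing T. cruzi Tulahuen C4 | Amount: 5,000 cells/well | Medium: DMEM, 2% fetal bovine serum | Signal: GalScreen β-gal luminescence, detergent lysis, 60 min | Timing: 3 h attach, ≥90 h co-culture | Also added: Tulahuen C4 trypomastigotes, 5000/well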
NRP1-CendR mod: NRP-1/CendR interaction modulation; O14786; FAM-RPARPAR peptide binding to NRP-1, fluorescence polarization; inhibition, % at 25 µM; actives 0.85% (n = 360,000); AID 602438;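 active = inhibition or corrected inhibition above about 18%, plus a signal ratio from 0.5 to 1.5, limit read from the data, passing the limit was not always enough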
Target sequence (O14786 whole entry, looked up): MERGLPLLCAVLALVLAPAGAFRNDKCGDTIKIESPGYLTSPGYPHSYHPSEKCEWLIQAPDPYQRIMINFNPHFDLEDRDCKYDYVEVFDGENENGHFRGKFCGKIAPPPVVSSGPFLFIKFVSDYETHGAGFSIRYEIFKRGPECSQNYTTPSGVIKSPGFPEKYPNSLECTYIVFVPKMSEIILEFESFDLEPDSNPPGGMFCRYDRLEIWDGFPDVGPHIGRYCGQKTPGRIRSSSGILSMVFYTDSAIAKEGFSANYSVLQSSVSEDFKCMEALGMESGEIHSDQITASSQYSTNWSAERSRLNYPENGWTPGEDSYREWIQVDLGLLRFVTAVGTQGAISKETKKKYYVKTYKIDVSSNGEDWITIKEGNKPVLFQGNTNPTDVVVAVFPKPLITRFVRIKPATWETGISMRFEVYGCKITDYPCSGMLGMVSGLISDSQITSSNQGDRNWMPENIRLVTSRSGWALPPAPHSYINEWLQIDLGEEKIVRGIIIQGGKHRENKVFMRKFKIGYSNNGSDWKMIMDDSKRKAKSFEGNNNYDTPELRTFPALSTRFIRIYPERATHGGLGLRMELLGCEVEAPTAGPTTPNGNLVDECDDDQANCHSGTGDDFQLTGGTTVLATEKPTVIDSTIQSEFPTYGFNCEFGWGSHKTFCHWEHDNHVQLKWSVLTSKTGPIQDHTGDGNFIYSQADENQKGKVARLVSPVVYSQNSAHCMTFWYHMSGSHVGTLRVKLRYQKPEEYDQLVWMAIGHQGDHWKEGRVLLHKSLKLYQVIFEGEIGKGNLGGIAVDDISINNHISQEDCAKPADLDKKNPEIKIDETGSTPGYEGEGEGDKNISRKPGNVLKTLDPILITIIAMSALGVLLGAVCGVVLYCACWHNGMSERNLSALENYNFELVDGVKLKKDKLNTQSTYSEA
AI-2 QS mod: Vibrio harveyi AI-2 quorum sensing modulation. Vibrio harveyi JMH597 AI-2 luminescence/OD600 ratio, 9 h; hits give low values; strain lacks LuxN and CqsS sensors; 0 = neutral-control median. activity change, % at 7.5 µM. actives 0.4% (n = 300,000). AID 2094; in the data active = activity change below about -75%, passing the limit was not always enough;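 note: luminescence divided by OD600 gain over 9 h not by final OD600 alone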
V-ATPase pH: yeast V-ATPase proton transport regulation by pHLuorin | response, % at 10 µM | actives 0.37% (n = 350,000) | S. cerevisiae, pHLuorin cytosolic pH fluorescence | AID 504577; in the data active = response mostly above about 7.3%, no sharp cut-off; inactive = mostly below about 5.4%; note: actives read high
V-ATPase pH SP: modulates yeast V-ATPase proton transport. shares compounds with V-ATPase pH. S. cerevisiae pHLuorin cytosolic pH. response, % at 10 µM. actives 2% (n = 980); in the data active = response above about 24%;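 note: plate controls were vehicle wells for no effect and positive control wells for full effect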
* = called active by the depositor; ? = inconclusive; nt = not tested or not shown. Compounds with a hit are over-represented: about 3% of the library has one in this group of screens.

SMILES	HIF activator	Yeast superoxide	T cruzi repl	NRP1-CendR mod	AI-2 QS mod	V-ATPase pH	V-ATPase pH SP
COc1ccc(C(=O)NC(=S)N2CCCC2)cc1	2.3	108.2	-5.2	-6.9	27.8	-2.3	nt
N=c1c2c(n(Cc3ccccc3)c3c1CCC3)CCC2	1.1	101.7	47.4	-0.6	16.7	5.8	nt
Fc1ccc(-c2nnc3ccccn23)cc1	-0.3	nt	-4.9	23.1	16.5	-0.2	nt
Cc1cccc(-n2ccnc2SCC(=O)c2c(N)n(C3CC3)c(=O)[nH]c2=O)c1C	nt	152.5	nt	-4.5	nt	-3.2	nt
O=C(NC1CCCc2ccccc21)C1CCN(S(=O)(=O)c2cccc3nonc23)CC1 (centres undefined)	0.2	109.6	8.9	-11.9	14.1	2.9	nt
CC(CC(=O)O)CC(=O)Nc1ccc(S(N)(=O)=O)cc1 (centres undefined)	-0.1	94.8	-6.3	2.3	16.4	-2.1	nt
COc1ccc(C2c3[nH]c4ccccc4c3C[C@H]3C(=O)N(C4CCN(Cc5ccccc5)CC4)CC(=O)N23)c(OC)c1 (some centres undefined)	0.2	124.6	25.2	8.0	4.2	0.2	nt
COc1cccc(-n2c(CCn3nc(C)c([N+](=O)[O-])c3C)n[nH]c2=S)c1	-0.1	93.7	-11.0	-0.9	28.5	9.7*	-2.4
Cc1n(CC(=O)c2ccc(F)cc2)c2ccccc2[n+]1C	-0.4	80.2	-17.6	7.9	30.1	3.6	nt
CCN1CCc2c(C#N)c(N3CCOCC3)nc(N3CCOCC3)c2C1	0.0	106.0	16.4	6.6	26.8	-0.8	nt
CCNC(=O)CSc1nc(-c2ccc(F)cc2)cs1	1.2	79.1	-3.2	-5.0	4.6	8.1*	1.2
COc1ccc(C(=O)NCCn2cc(SCC(=O)NCC3CCCO3)c3ccccc32)cc1OC (centres undefined)	-0.6	100.6	6.1	10.3	12.5	8.1*	-3.1
O=C(NCCN1C(=O)S/C(=C\c2ccc(Cl)cc2)C1=O)c1ccc(F)c(S(=O)(=O)N2CCOCC2)c1	-14.3	98.3	-1.2	-1.6	44.7	9.5*	-2.0
CSc1ccc(C(=S)N2CCN(C(c3ccccc3)c3ccccc3)CC2)cc1	0.0	76.8	16.3	-11.1	9.6	-0.1	nt
Cn1nc(NC(=O)C(C)(C)C)c2c(F)cccc21	0.4	89.7	-12.9	10.5	16.5	11.9*	1.2
O=[N+]([O-])c1cccc(C([O-])=C(C(=S)Nc2cccc3ccccc23)[n+]2ccccc2)c1	nt	nt	nt	-3.9	nt	-5.3	nt
CCOC(=O)c1c2ccc(OCC(=O)N/N=C/c3ccc(C)cc3)cc2n2ccccc12	0.0	99.9	-14.5	-10.4	21.6	-3.2	nt
COc1ccc2nc(NC(=O)CSc3nc4ccccc4o3)sc2c1	1.6	91.3	-12.8	-2.5	15.7	11.7*	0.7
O=C(O)CCCC(=O)N1CCCC1	-0.1	101.8	-12.5	1.6	15.4	11.8*	-2.1
CCCCn1c(=O)[nH]c(=O)c2c1nc(-c1ccc(C)c([N+](=O)[O-])c1)n2CC	-0.7	105.2	-17.2	4.7	15.0	9.9*	-0.4
NCCCSC1=NCCCN1	-0.3	99.4	-8.8	-4.7	7.9	0.5	2.4
Nc1ccc(SCc2nc3cccc4c3n2CCC4)cc1	-12.8	125.7	7.5	5.2	28.0	1.6	nt
O=c1cc(-c2ccco2)nc(-c2cccs2)o1	0.7	95.3	?	-21.5	-2.3	9.5*	3.8
Cc1ccc(S(=O)(=O)/N=C(/Nc2ccc(O)c(C(=O)O)c2)c2ccccc2)cc1	nt	91.6	nt	15.6	nt	11.5*	-0.7
COc1ccc(C(c2nnnn2Cc2ccccc2)N2CCN(c3ccccc3)CC2)cc1 (centres undefined)	-0.6	125.0	13.2	-4.6	-2.4	0.6	nt
SMILES	HIF activator	Yeast superoxide	T cruzi repl	NRP1-CendR mod	AI-2 QS mod	V-ATPase pH	V-ATPase pH SP
O=c1ccc(OCCOc2ccccc2)nn1-c1ccccc1	-0.5	88.2	-0.5	-0.6	20.9	14.7*	6.5
CSCCC(NC(=O)c1ccccc1)C(=O)N1CC=C(c2ccccc2)CC1 (centres undefined)	0.2	93.5	24.1	3.0	19.7	9.3*	-0.2
Oc1ccc(N2CCN(C(c3cccnc3)c3nnnn3Cc3ccccc3)CC2)cc1 (centres undefined)	0.1	96.3	?	3.9	18.0	3.8	nt
O=C(Nc1ccc(Oc2ccccc2)nc1)C1CCN(Cc2ccco2)CC1	0.1	90.8	0.4	11.7	15.6	8.7*	1.4
COC(C[C@@H](O)C[C@H](O)COCc1ccccc1)OC	0.4	nt	8.1	1.1	11.9	31.0*	-1.3
CC(=O)c1ccc(S(=O)(=O)NCC(=O)NC(c2nc3ccccc3[nH]2)C(C)C)cc1 (centres undefined)	nt	81.9	nt	1.2	nt	1.1	nt
Cc1ccc(C(=O)Nc2ccc(N3CCCCC3)cc2)cc1	nt	93.8	nt	-3.3	nt	9.9*	3.4
O=C(CCCN1CCC(C(=O)c2ccc(F)cc2)CC1)c1ccc(F)cc1	-2.0	95.2	4.4	-9.2	21.9	0.2	nt
O=C(NCCCNC(=O)c1ccc(F)cc1)c1ccc(F)cc1	0.0	102.9	-2.6	-6.6	8.3	4.5	0.8
Cc1nc2ccccc2nc1NS(=O)(=O)c1ccc(N)cc1	-16.8	86.9	-8.4	1.3	-27.3	-1.9	nt
CCOC(=O)C(CCCOc1ccc(C)cc1)C(=O)OCC	-0.3	101.4	0.8	-5.5	8.1	9.6*	-6.5
CCc1ccccc1OCC(=O)Nc1cccc(S(=O)(=O)NC2=NCCC2)c1	nt	110.7	nt	-2.7	nt	9.5*	0.9
O=C(COC(=O)c1c(Cl)cccc1Cl)NCC1CCCO1 (centres undefined)	-0.2	88.1	-21.9	2.8	29.5	11.5*	0.3
COc1cccc(NC(=O)CN2CCC(NC(=O)c3ccccc3C)CC2)c1	nt	nt	nt	0.6	nt	2.7	nt
